GalR3 antagonist: GalR3 antagonists in HEK293 cells, primary screen, cell-based, fluorescence readout; 360,000 tested, 0.44% active; inhibition, % at 3 µM; AID 651719, 2012; Galanin receptor type 3 (Homo sapiens), O60755; HEK293 GalR3-CNG cAMP membrane potential fluorescence; galR3 body fused to GalR1 C-terminus;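 active = inhibition above the screen-wide average plus 3 SD, cut at about 13% in these data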;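 note: forskolin and galanin both at EC90 stimulate the cells; cAMP rise reported by CNG channel membrane potential dye signal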
NR2E3 ag-1: NR2E3 agonists in two-hybrid cells, primary screen, cell-based, luminescence, CHO-S, Gal4-NCOR/VP16-NR2E3 | Photoreceptor-specific nuclear receptor (Homo sapiens), Q9Y5X4 | 360,000 tested, 0.35% active | inhibition of corepressor binding, % at 3.98 µM | AID 602229, 2012 | luciferase;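 active = inhibition above the mean of all tested compounds plus 3 SD, cut at about 70% in these data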;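 note: higher means lower luciferase signal from less NR2E3 corepressor binding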
Rev-erbA mod: modulators of Rev-erb alpha DNA binding, primary screen, biochemical, FITC-DNA, fluorescence polarization, uHTS; Nuclear receptor subfamily 1 group D member 1 (Homo sapiens), P20393; 370,000 tested, 0.79% active; Rev-erbα–FITC-DNA binding, 90 min; activity, % at 10 µM; AID 1259318, 2017;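 active = activity above about 14%, limit read from the data; passing the limit was not always enough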
Target sequence (P20393 whole entry, looked up): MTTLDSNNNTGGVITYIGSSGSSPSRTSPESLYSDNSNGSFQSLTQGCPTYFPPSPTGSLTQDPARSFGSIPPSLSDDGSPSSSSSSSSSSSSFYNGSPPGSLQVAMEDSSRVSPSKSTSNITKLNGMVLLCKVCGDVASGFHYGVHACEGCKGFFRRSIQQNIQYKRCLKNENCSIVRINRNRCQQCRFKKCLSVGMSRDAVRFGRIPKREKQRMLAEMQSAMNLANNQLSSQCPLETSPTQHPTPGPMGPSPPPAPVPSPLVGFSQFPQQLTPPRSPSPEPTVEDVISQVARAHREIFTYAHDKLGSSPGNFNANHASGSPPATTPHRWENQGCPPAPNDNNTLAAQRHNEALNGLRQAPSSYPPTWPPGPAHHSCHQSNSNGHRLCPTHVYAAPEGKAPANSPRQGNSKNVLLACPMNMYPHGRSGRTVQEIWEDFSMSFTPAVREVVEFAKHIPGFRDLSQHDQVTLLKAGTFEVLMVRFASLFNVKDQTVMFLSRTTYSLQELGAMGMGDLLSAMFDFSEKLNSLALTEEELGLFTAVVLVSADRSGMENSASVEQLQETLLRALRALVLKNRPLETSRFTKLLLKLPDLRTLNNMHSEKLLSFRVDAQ
PG9 Ab binder: binders of HIV-1 gp120 antibody PG9, primary screen, biochemical, TR-FRET | inhibition, % at 6.7 µM | TR-FRET gp120-PG9 antibody binding | 360,000 tested, 0.43% active; in the data active = inhibition above about 8.5%
NR2E3 ag-2: inhibitors of NR2E3-RetCOR corepressor binding, primary screen, NR2E3 agonist project, biochemical, TR-FRET, GST-NR2E3, biotin-RetCOR; Photoreceptor-specific nuclear receptor (Homo sapiens), Q9Y5X4; 1536-well; inhibition of corepressor binding, % at 4.78 µM; 320,000 tested, 0.12% active;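 active = percent inhibition above the cutoff of mean plus 3 SD of all tested compounds, set per screening campaign, cut at about 20% in these data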
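system = GST-tagged NR2E3 plus biotinylated RetCOR corepressor | input = 1.35 nM GST-NR2E3 | also added = 7 nM biotin-RetCOR | schedule = 5 h incubation at 4 °C | measured by = TR-FRET with europium anti-GST and streptavidin-D2, 340 nm excitation | read-out = percent loss of FRET ratio relative to control wells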
Rev-erbA confirm: modulators of Rev-erb alpha DNA binding, confirmation, biochemical, FITC-DNA, fluorescence polarization, single point; shares compounds with Rev-erbA mod; 90 min; activation, % at 25 µM; 3,000 tested, 61% active; AID 1259319, 2017;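 active = activation at or above a set limit, or at least 3 SD above the negative control mean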
RORg counter: modulation of RORgamma DNA binding, dose response, counter-screen for Rev-erb alpha modulator project, biochemical, fluorescence polarization, FITC-DNA | shares compounds with Rev-erbA mod | purified RORgamma protein-FITC-DNA binding | IC50, µM | 910 tested, 8% active | AID 1259320, 2017;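 active = Compounds whose fitted half-maximal concentration for disrupting protein-DNA binding is below 10 micromolar; the record names Rev-erb in its text, so the target is in doubt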
Hits are given with their value; i = inactive; nt = no result given. The list is not random: actives were taken first. Their share in the collection is about 1.8%.

SMILES	GalR3 antagonist	NR2E3 ag-1	Rev-erbA mod	PG9 Ab binder	NR2E3 ag-2	Rev-erbA confirm	others
CCOC(=O)[C@@]12CCC3=C1N(CCC3)C(=O)[C@H](CC(=O)NCc1ccccc1)C2	nt	nt	i	nt	nt	nt
COC(=O)[C@]12C[C@H](CC(=O)NCc3cccc(C(F)(F)F)c3)C(=O)N(Cc3ccco3)C1=C[C@H](C(C)(C)C)O[C@@H]2C	nt	nt	i	nt	nt	nt
CCn1c(=O)c(CCC(=O)NCC2CCCO2)c(C)c2c(C)nn(-c3ccc(C)cc3)c21 (stereo unspecified)	i	i	20	i	i	i
COc1ccc(-c2oc3ccccc3c(=O)c2OC(=O)c2ccc(C)cc2)cc1	i	i	21.6	i	i	35.5	RORg counter=i
CCOc1ccccc1NC(=O)c1nnn(CC(=O)Nc2cc(C)cc(C)c2)c1N	i	i	21	i	i	32	RORg counter=i
Cc1ccc(OCCNC(=O)CCc2nc3sc4c(c3c(=O)[nH]2)CCCC4)cc1	i	i	20	i	i	i
COc1ccc(NS(=O)(=O)c2cc(NC(=O)C3CC3)ccc2N2CCCCC2)cc1	i	i	i	i	i	nt
C[C@H](O)Cc1cn(-c2cc3cc(C#Cc4ccsc4)ccc3oc2=O)nn1	i	i	17.9	i	i	i
COc1ccc(C(=O)Nc2ccc(N3CCN(c4ccc(OC)cc4)CC3)c(C#N)c2)cc1	i	i	84.1	i	i	55.8
COCCN(Cc1cc2cc3c(cc2nc1Cl)OCO3)C(=O)Nc1ccc(OC)cc1	i	i	i	i	i	nt
COc1ccc(C(=O)NCc2ccccc2)cc1Br	i	i	i	i	i	nt
Cc1ccccc1N(C)C(=O)C1CCCN1S(=O)(=O)c1cccc2cccnc12 (stereo unspecified)	nt	nt	i	nt	nt	nt
O=C(CN1C(=O)c2ccccc2C1=O)N1CCN(c2nnc(-c3ccccc3)c3ccccc23)CC1	i	i	29	i	i	i
COc1ccc(NC(=O)NNC(=O)COc2ccc3cc(Br)ccc3c2)cc1	i	i	15.7	i	nt	i
Cc1ccccc1Cn1cc(COC(=O)NCCc2ccccc2)nn1	nt	nt	i	nt	nt	nt
O=C(NC1CCCCN(Cc2cccc(Cl)c2)C1=O)c1cccc(F)c1 (stereo unspecified)	nt	nt	i	nt	nt	nt
COC(=O)[C@]12C[C@H](CC(=O)NCc3cccs3)C(=O)N(Cc3ccc(Cl)cc3Cl)C1=C[C@H](C1CCCC1)O[C@@H]2C	nt	nt	i	nt	nt	nt
CC1C(=O)C(C)C(c2cc(Br)ccc2O)NC1c1cc(Br)ccc1O (stereo unspecified)	i	i	i	i	nt	nt
CCOC(=O)c1ccccc1NC(=O)c1cn(-c2ccc(C)c(C)c2)c(=O)c2ccccc12	i	i	i	i	i	nt
COc1ccc(C2CC(=O)C(c3ccccc3)=CN2Cc2ccccc2)cc1 (stereo unspecified)	i	nt	i	i	nt	nt
N=C1S/C(=C\c2ccc(-c3cccc(Cl)c3)o2)C(=O)N1c1nccs1	i	i	i	i	i	nt
CCOC(=O)c1ccc2c(c1)sc(=NC(=O)c1ccco1)n2CCOC	i	i	35	i	i	25
O=C1C(=O)N(Cc2ccc(-c3ccc(F)nc3)cc2)c2ccc(OC(F)(F)F)cc21	nt	nt	i	nt	nt	nt
COC(=O)c1ccccc1NC(=O)c1cn(-c2ccc(C)c(C)c2)c(=O)c2ccccc12	i	i	42	i	i	48	RORg counter=i
Cc1ccc(C(=O)NNCC(=O)Nc2ccc(Cl)cc2F)cc1	i	i	18	i	nt	i
SMILES	GalR3 antagonist	NR2E3 ag-1	Rev-erbA mod	PG9 Ab binder	NR2E3 ag-2	Rev-erbA confirm	others
N#Cc1cc2c(nc1SCC(=O)Nc1sc3c(c1C#N)CCC3)CCCC2	i	i	i	i	i	nt
Cc1ccc(NC(=O)c2sc3nc(C)cc(C)c3c2N)cc1	i	i	i	i	i	nt
Cc1ccc(-c2noc(CCCC(=O)NCC3CCCO3)n2)cc1 (stereo unspecified)	i	i	i	i	i	nt
COC(=O)C1=C(C)N(C)C(=NCc2ccccc2C(F)(F)F)NC1c1cccc(F)c1 (stereo unspecified)	i	nt	i	i	nt	nt
Nc1ccc2c3c(cccc13)C(=O)N(c1ccccc1)C2=O	i	i	92	i	nt	80	RORg counter=i
Cc1ccccc1/C=C/c1cc[n+](C)cc1	i	i	i	i	i	nt
O=C(Cc1ccc(Cl)cc1)c1c[nH]c(C(=O)NCc2cccnc2)c1	i	i	19	i	i	35	RORg counter=i
COc1ccc2oc(C(=O)OCC(=O)/C(C#N)=C(\C)N)c(C)c2c1	i	i	20	i	i	i
COc1ccc(-n2nc(C(=O)NCC(=O)Nc3cc(Cl)c(OC)cc3OC)c3ccccc3c2=O)cc1	i	i	53	i	i	50	RORg counter=i
O=[N+]([O-])c1ccccc1N=Nc1ccc(O)cc1O	i	i	32	i	nt	17
O=C(NC1CCCCCCC1)c1cc(-c2ccccn2)nc2ccccc12	i	i	41	i	i	i
Cc1ccc(-c2nnc(N3CCN(C(=O)CN4C(=O)c5ccccc5C4=O)CC3)c3ccccc23)cc1	i	i	25	i	i	i
COc1ccc(CN2C(=O)c3cccc4cccc(c34)C2=O)cc1	i	i	23.3	i	i	15.3
COc1ccc(Cc2nc3ccccc3n2CC(=O)N/N=C/c2ccc(C)cc2O)cc1OC	i	i	34	i	i	45	RORg counter=i
COc1ccc(-c2coc3c(C(=O)NCCN4CCOCC4)cccc23)c(C)c1	i	i	i	i	nt	nt
Cc1ccc(NC(=O)Cc2ccc(OC(F)F)cc2)c(S(=O)(=O)N2CCOCC2)c1	nt	nt	i	nt	nt	nt
CCC(=O)N1CCC1(C)C(=O)Nc1cnc2ccccc2c1 (stereo unspecified)	i	i	17	i	nt	i
COc1ccc(Cn2ccc3ccc(-c4ccc5ccn(C(=O)C6CCC6)c5c4)cc32)cc1	nt	nt	i	nt	nt	nt
CN(CC(=O)Nc1cccc(F)c1)C(=O)c1cccc(S(=O)(=O)N2CCN(Cc3ccccc3)CC2)c1	i	i	i	i	nt	nt
CN(C)c1cccc(/C=C2\CC3(OC(=O)C4CCCC4)CCCN2C3)c1 (stereo unspecified)	nt	nt	i	nt	nt	nt
CC(C)n1cc(/C=C/c2cc[n+](C)cc2)c2ccccc21	i	i	209.2	i	nt	202.9	RORg counter=i
CCOc1ccc(C(=O)/C=C/Nc2ccc(S(=O)(=O)Nc3cc(C)nc(C)n3)cc2)cc1	i	nt	20	i	i	i
O=C(CCCCCn1c(=S)[nH]c2ccc(N3CCOCC3)cc2c1=O)NCc1ccccc1Cl	i	i	i	i	i	nt
COc1ccccc1N1N=C(c2ccc([N+](=O)[O-])cc2)CC1c1ccccc1 (stereo unspecified)	i	i	i	i	i	nt
